Measurements as given in ChEMBL document CHEMBL3351691, “Steroidal alkaloids from the marine sponge Corticium niger that inhibit growth of human colon carcinoma cells” (2014).
Active and inactive are the calls of the source. The calls are words filed in the database; no cut-off is given here.

Experiments:
COLO 205 = experiment: Antiproliferative activity against human COLO205 cells assessed as growth inhibition after 48 hrs by XTT assay; type: functional, cell-based
Outline: (§1)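 Cells were seeded into 384-well plates (COLO205 at […] cells/well, KM12 at 2.5×10^5 cells/well) and preincubated for 24 h. DMSO samples were diluted 1:25 in medium, then given five 2:1 serial dilutions and tested in duplicate (0.4% final DMSO). Exposure was 48 h at 37 °C. XTT was then added, and formazan was read after 4 h at 450 nm against a 650 nm reference.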

SW-620 = experiment: Antiproliferative activity against human SW620 cells assessed as growth inhibition after 48 hrs by XTT assay; type: functional, cell-based
KM12 = experiment: Antiproliferative activity against human KM12 cells assessed as growth inhibition after 48 hrs by XTT assay; type: functional, cell-based; outline: as §1
HCC 2998 = experiment: Antiproliferative activity against human HCC2998 cells assessed as growth inhibition after 48 hrs by XTT assay; type: functional, cell-based
HCT-15 = experiment: Antiproliferative activity against human HCT15 cells assessed as growth inhibition after 48 hrs by XTT assay; type: functional, cell-based
[1] = Antiproliferative activity against human NCI60 cells assessed as growth inhibition after 48 hrs by XTT assay; type: functional; conditions: NCI60, 48 h
HT-29 = experiment: Antiproliferative activity against human HT-29 cells assessed as growth inhibition after 48 hrs by XTT assay; type: functional, cell-based
HCT-116 = experiment: Antiproliferative activity against human HCT116 cells assessed as growth inhibition after 48 hrs by XTT assay; type: functional, cell-based

Row | Structure (SMILES) | growth inhibition (GI) (COLO 205) | growth inhibition (GI) (SW-620) | growth inhibition (GI) (KM12) | growth inhibition (GI) (HCC 2998) | growth inhibition (GI) (HCT-15) | GI50 [1] [µM] | growth inhibition (GI) (HT-29) | growth inhibition (GI) (HCT-116)
1 | CC(C)=C1CCNC1C[C@@H](C)[C@H]1CC[C@H]2C3=CC[C@H]4C[C@H](N)CC[C@]4(C)[C@H]3CC[C@]12C (stereo partly drawn) | Active | Active | Active | Active | Active | 11.5 | Active | Active
2 | CC(C)C1CCN(C)C1C[C@@H](C)[C@H]1CC[C@H]2C3=CC[C@H]4[C@H](N)C=CC[C@]4(C)[C@H]3CC[C@]12C (stereo partly drawn) | Active | Active | Active | Active | Active | – | Active | Active
3 | CC(=O)O[C@H]1[C@H](N)CC[C@]2(C)[C@H]3CC[C@]4(C)[C@@H]([C@H](C)CC5NCCC5=C(C)C)CC[C@H]4C3=CC[C@@H]12 (stereo partly drawn) | Active | Active | Active | Active | Active | 2.4 | Active | Active
